Test results from ChEMBL document CHEMBL2321800, “Design and synthesis of new bifunctional sigma-1 selective ligands with antioxidant activity” (J Med Chem, 2013).
Active and inactive are the calls of the source.

Key:
Rattus norvegicus [1] = species: Rattus norvegicus; experiment: Antioxidant activity in rat brain mitochondria assessed as inhibition of Ca2+/phosphate induced mitochondrial swelling by spectrophotometry; type: functional
Rattus norvegicus [2] = species: Rattus norvegicus; experiment: Antioxidant activity in rat liver mitochondria assessed as inhibition of Ca2+/phosphate induced mitochondrial swelling at 50 uM by spectrophotometry; type: functional
Method in brief: (§1)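 Mitochondria from rat liver (50 µM Ca2+) or cerebral cortex (Ficoll-purified; 100 µM Ca2+) at 1 mg protein/ml, 20 °C, in 200 mM sucrose, 10 mM HEPES pH 7.4, 5 mM succinate, 1 mM phosphate, 1.25 µM rotenone. Swelling followed as fall in apparent absorbance at 540 nm. Five runs.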

[3] = Displacement of [3H]DTG from sigma2 receptor in guinea pig brain membrane after 120 mins by liquid scintillation counting analysis; type: cell membranes, Cavia porcellus
Method in brief: (§2)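 Guinea pig brain membranes with 3 nM [3H]DTG (Kd 11 nM) plus 400 nM (+)-SKF10,047 to mask sigma1 sites. Nonspecific binding with 5 µM DTG. 50 mM Tris-HCl pH 8.0, 120 min at room temperature. Filtration, scintillation counting, Ki computed; three determinations. Ratio taken from sigma2 and sigma1 Ki values.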

Cavia porcellus = species: Cavia porcellus; experiment: Selectivity ratio of Ki for guinea pig sigma2 receptor to Ki for guinea pig sigma1 receptor; method in brief: as §2
[4] = molecular target: Sigma non-opioid intracellular receptor 1 (Cavia porcellus, UniProt Q60492); experiment: Displacement of [3H]-(+)-pentazocine from sigma1 receptor in guinea pig brain membrane after 150 mins by liquid scintillation counting analysis; type: cell membranes
Rattus norvegicus [5] = species: Rattus norvegicus; experiment: Antioxidant activity in rat brain mitochondria assessed as restoration of Ca2+/phosphate induced sulfhydryl group oxidation at 3 mM after 15 mins by mitochondrial thiol oxidation assay; type: functional
Method in brief: (§3)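 After 15 min under swelling conditions (1 mg/ml; Ca2+ 50 µM liver, 100 µM brain; succinate/rotenone, 1 mM phosphate, 20 °C), mitochondria were pelleted and solubilized in pH 8.3 EDTA/Tris/1% SDS with DTNB. Thiols read at 412 nm and given as percent reduced SH groups. Five independent experiments; ANOVA and Student's t-test.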

Rattus norvegicus [6] = species: Rattus norvegicus; experiment: Antioxidant activity in rat liver mitochondria assessed as restoration of Ca2+/phosphate induced sulfhydryl group oxidation at 3 mM after 15 mins by mitochondrial thiol oxidation assay; type: functional; method in brief: as §3
Rattus norvegicus [7] = experiment: Reduction of (-)-U50488H-induced basal tail flick latency in Sprague-Dawley rat at 1 mg/kg, sc after 30 to 90 mins by radiant heat tail flick test; type: functional, organism-based; set-up: dose 1 mg/kg
Method in brief: (§4)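 Male Sprague-Dawley rats (180-200 g), habituated the day before; radiant heat (infrared) aimed at lower third of tail, 25±1 °C. Basal latency 3-4 s, mean of three readings at 5 min intervals; 10 s cut-off. Drugs sc; tail-flick latency read 30, 45, 60, 75 and 90 min after injection. n=8-10, mean ± SD, two-way ANOVA with Duncan post-hoc.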

Rattus norvegicus [8] = species: Rattus norvegicus; experiment: Antioxidant activity in rat brain mitochondria assessed as restoration of Ca2+/phosphate induced sulfhydryl group oxidation at 50 uM after 15 mins by mitochondrial thiol oxidation assay; type: functional; method in brief: as §3
Rattus norvegicus [9] = species: Rattus norvegicus; experiment: Antioxidant activity in rat brain mitochondria assessed as inhibition of Ca2+/phosphate induced mitochondrial permeability transition at 25 to 50 uM by spectrophotometry; type: functional; method in brief: as §1
Rattus norvegicus [10] = species: Rattus norvegicus; experiment: Antioxidant activity in rat liver mitochondria assessed as restoration of Ca2+/phosphate induced sulfhydryl group oxidation at 25 to 50 uM after 15 mins by mitochondrial thiol oxidation assay; type: functional; method in brief: as §3
Rattus norvegicus [11] = species: Rattus norvegicus; experiment: Antioxidant activity in rat liver mitochondria assessed as inhibition of Ca2+/phosphate induced mitochondrial swelling at 25 uM by spectrophotometry; type: functional; method in brief: as §1
Rattus norvegicus [12] = experiment: Antinociceptive activity in Sprague-Dawley rat assessed as basal tail flick latency at 1 mg/kg, sc by radiant heat tail flick test; type: functional, organism-based; set-up: dose 1 mg/kg; method in brief: as §4

Sequence of Sigma non-opioid intracellular receptor 1 (Q60492 whole entry): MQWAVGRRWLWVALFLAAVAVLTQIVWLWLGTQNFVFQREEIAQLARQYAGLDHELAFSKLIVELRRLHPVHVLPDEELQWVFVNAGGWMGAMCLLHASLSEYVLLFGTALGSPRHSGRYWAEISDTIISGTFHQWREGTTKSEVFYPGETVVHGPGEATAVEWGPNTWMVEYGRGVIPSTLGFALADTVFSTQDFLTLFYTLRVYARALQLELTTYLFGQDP

Row | SMILES | Ki [3] [nM] | Ratio Ki (Cavia porcellus) | Ki [4] [nM] | other results
1 | Nc1ncnc2c1ncn2[C@@H]1O[C@H](COP(=O)(O)OP(=O)(O)O)[C@@H](O)[C@H]1O |  |  |  | inhibition (Rattus norvegicus [1]): Active; inhibition (Rattus norvegicus [2]): Active
2 | O=C(CCCCC1CCSS1)OC1CCN(CCc2ccccc2)CC1 (stereo not given) | 160 | 11.8 | 13.5 | 
3 | OC[C@@H](O)[C@@H](S)CS |  |  |  | Activity (Rattus norvegicus [5]): Active; inhibition (Rattus norvegicus [1]): inactive; Activity (Rattus norvegicus [6]): Active; inhibition (Rattus norvegicus [2]): Active
4 | O=C(CCCCC1CCSS1)N1CCN(CCCc2ccccc2)CC1 (stereo not given) | 91.6 | 9.16 | 10 | 
5 | O=C(CCCCC1CCSS1)OC1CCN(CC2CCCCC2)CC1 (stereo not given) | 14 | 12.3 | 1.14 | 
6 | O=C(CCCCC1CCSS1)N1CCN(C2CCCCC2)CC1 (stereo not given) | 11.2 | 28 | 0.4 | 
7 | CN1CCN(C(=O)CCCCC2CCSS2)CC1 (stereo not given) | 21000 | 183 | 115 | 
8 | O=C(CCCCC1CCSS1)N1CCN(Cc2ccccc2)CC1 (stereo not given) | 637 | 354 | 1.8 | 
9 | O=C(CCCCC1CCSS1)OC1CCN(CCCc2ccccc2)CC1 (stereo not given) | 101 | 3.9 | 25.7 | 
10 | O=C(CCCCC1CCSS1)OC1CCN(Cc2ccccc2)CC1 (stereo not given) | 2300 | 414 | 5.56 | Activity (Rattus norvegicus [7]): Active; Activity (Rattus norvegicus [8]): Active; inhibition (Rattus norvegicus [9]): Active; Activity (Rattus norvegicus [10]): Active; inhibition (Rattus norvegicus [2]): Active; inhibition (Rattus norvegicus [11]): Active; Activity (Rattus norvegicus [12]): inactive
11 | O=C(CCCCC1CCSS1)N1CCN(CCc2ccccc2)CC1 (stereo not given) | 209 | 24.8 | 8.4 | 
